Converted amounts (≈) assume the structure as drawn.
How the values were obtained:
[Candida] sake = Anticandida activity against Candida sake clinical isolate assessed as growth inhibition after 24 hrs by broth microdilution method; format: functional; conditions: Fermentozyma sake
Procedure, shortened: (§1)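 Clinical Candida isolates subcultured for purity and optimal growth before testing; compounds dissolved in DMSO. Broth microdilution per NCCLS in Sabouraud dextrose broth, serial dilutions, inoculum about 10³/mL, with growth control and medium-only control; 24 h incubation at 37 °C. MIC is the lowest concentration giving complete visible inhibition.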

Candida tropicalis = assay: Anticandida activity against Candida tropicalis clinical isolate assessed as growth inhibition after 24 hrs by broth microdilution method; format: functional; procedure, shortened: as §1
Klebsiella oxytoca = assay: Antibacterial activity against Klebsiella oxytoca assessed as growth inhibition after 18 to 22 hrs by broth microdilution method; format: functional
Procedure, shortened: (§2)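 Bacterial isolates subcultured for purity, identified conventionally. Broth microdilution per NCCLS in Mueller-Hinton II broth; plates with growth control (no compound) and medium-only control, incubated 18-22 h at 35 °C. MIC taken as lowest concentration giving complete growth inhibition by unaided eye.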

Candida parapsilosis = assay: Anticandida activity against Candida parapsilosis clinical isolate assessed as growth inhibition after 24 hrs by broth microdilution method; format: functional; conditions: Lodderomyces parapsilosis; procedure, shortened: as §1
Enterobacter sp. = assay: Antibacterial activity against Enterobacter spp. assessed as growth inhibition after 18 to 22 hrs by broth microdilution method; format: functional; procedure, shortened: as §2
Proteus mirabilis = assay: Antibacterial activity against Proteus mirabilis assessed as growth inhibition after 18 to 22 hrs by broth microdilution method; format: functional; procedure, shortened: as §2
Candida albicans = assay: Anticandida activity against Candida albicans clinical isolate assessed as growth inhibition after 24 hrs by broth microdilution method; format: functional; procedure, shortened: as §1
Staphylococcus aureus = assay: Antibacterial activity against Staphylococcus aureus assessed as growth inhibition after 18 to 22 hrs by broth microdilution method; format: functional; procedure, shortened: as §2
Pichia kudriavzevii = assay: Anticandida activity against Candida krusei clinical isolate assessed as growth inhibition after 24 hrs by broth microdilution method; format: functional; procedure, shortened: as §1
[1] = tested on: Streptococcus alpha-hemolyticus; assay: Antibacterial activity against Streptococcus alpha-hemolyticus assessed as growth inhibition after 18 to 22 hrs by broth microdilution method
Enterococcus faecalis = assay: Antibacterial activity against […] assessed as growth inhibition after 18 to 22 hrs by broth microdilution method; format: functional; procedure, shortened: as §2
Escherichia coli = assay: Antibacterial activity against Escherichia coli assessed as growth inhibition after 18 to 22 hrs by broth microdilution method; format: functional; procedure, shortened: as §2
Nakaseomyces glabratus = assay: Anticandida activity against Candida glabrata clinical isolate assessed as growth inhibition after 24 hrs by broth microdilution method; format: functional; procedure, shortened: as §1
Staphylococcus warneri = assay: Antibacterial activity against Staphylococcus warneri assessed as growth inhibition after 18 to 22 hrs by broth microdilution method; format: functional; procedure, shortened: as §2
[2] = Cytotoxicity against human Hep2 cells assessed as cell survival fraction at 100 ug/ml after 24 hrs by trypan blue exclusion assay (reference value: 97 to 98%); format: cell-based; conditions: HEp-2 cells, read-out: Survival
[3] = Cytotoxicity against human Hep2 cells assessed as cell survival fraction at 0.05 ug/ml after 24 hrs by trypan blue exclusion assay (reference value: 97 to 98%); format: cell-based; conditions: HEp-2 cells, read-out: Survival
[4] = Cytotoxicity against human Hep2 cells assessed as cell survival fraction at 50 ug/ml after 24 hrs by trypan blue exclusion assay (reference value: 97 to 98%); format: cell-based; conditions: HEp-2 cells, read-out: Survival
[5] = Cytotoxicity against human Hep2 cells assessed as cell survival fraction at 10 ug/ml after 24 hrs by trypan blue exclusion assay (reference value: 97 to 98%); format: cell-based; conditions: HEp-2 cells, read-out: Survival
[6] = Cytotoxicity against human Hep2 cells assessed as cell survival fraction at 5 ug/ml after 24 hrs by trypan blue exclusion assay (reference value: 97 to 98%); format: cell-based; conditions: HEp-2 cells, read-out: Survival
[7] = Cytotoxicity against human Hep2 cells assessed as reduction of cell viability after 24 hrs by trypan blue exclusion assay; format: cell-based; conditions: HEp-2 cells
Procedure, shortened: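 Hep2 cells in DMEM with 10% FBS, penicillin-streptomycin, 5% CO₂, 37 °C. Cells at 1 × 10⁵/mL exposed 24 h to seven concentrations (0.005-100 µg/mL), DMSO ≤0.5% final; controls were medium alone, DMSO, and 1 mM sodium nitroprusside. Cells scraped, allowed 30 min recovery, mixed 1:1 with 0.4% trypan blue, counted by hemocytometer by two operators.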

[8] = Cytotoxicity against human Hep2 cells assessed as cell survival fraction at 0.5 ug/ml after 24 hrs by trypan blue exclusion assay (reference value: 97 to 98%); format: cell-based; conditions: HEp-2 cells, read-out: Survival
[9] = Cytotoxicity against human Hep2 cells assessed as cell survival fraction at 0.005 ug/ml after 24 hrs by trypan blue exclusion assay (reference value: 97 to 98%); format: cell-based; conditions: HEp-2 cells, read-out: Survival

Compound	MIC ([Candida] sake)	MIC (Candida tropicalis)	MIC (Klebsiella oxytoca)	MIC (Candida parapsilosis)	MIC (Enterobacter sp.)	MIC (Proteus mirabilis)	MIC (Candida albicans)	MIC (Staphylococcus aureus)	MIC (Pichia kudriavzevii)	MIC (Enterococcus faecalis)	MIC (Escherichia coli)	MIC (Nakaseomyces glabratus)	MIC (Staphylococcus warneri)	MIC [1]	also measured
CCC(CC)=NNc1nc(-c2ccc(C)cc2)cs1	2 µg/mL (≈ 7.32 µM)	2 µg/mL (≈ 7.32 µM)	> 256 µg/mL	2 µg/mL (≈ 7.32 µM)	> 256 µg/mL	> 256 µg/mL	0.5 µg/mL (≈ 1.83 µM)	> 256 µg/mL	2 µg/mL (≈ 7.32 µM)	> 256 µg/mL	> 256 µg/mL	0.25 µg/mL (≈ 0.914 µM)	> 256 µg/mL	> 256 µg/mL	viability at 24 h, 100 ug/ml [2]: 77%; viability at 24 h, 0.05 ug/ml [3]: 92.2%; viability at 24 h, 50 ug/ml [4]: 67%; viability at 24 h, 10 ug/ml [5]: 72.4%; viability at 24 h, 5 ug/ml [6]: 84%; CC50 at 24 h [7]: ≥ 100 µg/mL; viability at 24 h, 0.5 ug/ml [8]: 86%; viability at 24 h, 0.005 ug/ml [9]: 94.6%
CCCCC/C(C)=N/Nc1nc(-c2ccc(C)cc2)cs1	8 µg/mL (≈ 26.5 µM)	4 µg/mL (≈ 13.3 µM)	> 256 µg/mL	8 µg/mL (≈ 26.5 µM)	> 256 µg/mL	> 256 µg/mL	0.5 µg/mL (≈ 1.66 µM)	> 256 µg/mL	8 µg/mL (≈ 26.5 µM)	> 256 µg/mL	> 256 µg/mL	2 µg/mL (≈ 6.63 µM)	> 256 µg/mL	> 256 µg/mL	
COc1ccc(-c2csc(NN=C(C)C)n2)cc1	16 µg/mL (≈ 61.2 µM)	2 µg/mL (≈ 7.65 µM)	> 256 µg/mL	16 µg/mL (≈ 61.2 µM)	> 256 µg/mL	> 256 µg/mL	0.25 µg/mL (≈ 0.957 µM)	> 256 µg/mL	16 µg/mL (≈ 61.2 µM)	> 256 µg/mL	> 256 µg/mL	0.5 µg/mL (≈ 1.91 µM)	> 256 µg/mL	> 256 µg/mL	
CCC/C(C)=N/Nc1nc(-c2ccc(OC)cc2)cs1	2 µg/mL (≈ 6.91 µM)	2 µg/mL (≈ 6.91 µM)	> 256 µg/mL	2 µg/mL (≈ 6.91 µM)	> 256 µg/mL	> 256 µg/mL	0.25 µg/mL (≈ 0.864 µM)	> 256 µg/mL	2 µg/mL (≈ 6.91 µM)	> 256 µg/mL	> 256 µg/mL	2 µg/mL (≈ 6.91 µM)	> 256 µg/mL	> 256 µg/mL	viability at 24 h, 100 ug/ml [2]: 0%; viability at 24 h, 0.05 ug/ml [3]: 90%; viability at 24 h, 50 ug/ml [4]: 0%; viability at 24 h, 10 ug/ml [5]: 75.5%; viability at 24 h, 5 ug/ml [6]: 83%; CC50 at 24 h [7]: 36 µg/mL (≈ 124 µM); viability at 24 h, 0.5 ug/ml [8]: 88%; viability at 24 h, 0.005 ug/ml [9]: 92%

The next lines start with results.

MIC ([Candida] sake)	MIC (Candida tropicalis)	MIC (Klebsiella oxytoca)	MIC (Candida parapsilosis)	MIC (Enterobacter sp.)	MIC (Proteus mirabilis)	MIC (Candida albicans)	MIC (Staphylococcus aureus)	MIC (Pichia kudriavzevii)	MIC (Enterococcus faecalis)	MIC (Escherichia coli)	MIC (Nakaseomyces glabratus)	MIC (Staphylococcus warneri)	Compound	MIC [1]	also measured
16 µg/mL (≈ 48.6 µM)	16 µg/mL (≈ 48.6 µM)	> 256 µg/mL	16 µg/mL (≈ 48.6 µM)	> 256 µg/mL	> 256 µg/mL	2 µg/mL (≈ 6.07 µM)	> 256 µg/mL	16 µg/mL (≈ 48.6 µM)	> 256 µg/mL	> 256 µg/mL	4 µg/mL (≈ 12.1 µM)	> 256 µg/mL	COc1ccc(-c2csc(N/N=C(\C)C3CCCCC3)n2)cc1	> 256 µg/mL	
16 µg/mL (≈ 48.6 µM)	16 µg/mL (≈ 48.6 µM)	> 256 µg/mL	16 µg/mL (≈ 48.6 µM)	> 256 µg/mL	> 256 µg/mL	2 µg/mL (≈ 6.07 µM)	> 256 µg/mL	16 µg/mL (≈ 48.6 µM)	> 256 µg/mL	> 256 µg/mL	4 µg/mL (≈ 12.1 µM)	> 256 µg/mL	COc1ccc(-c2csc(NN=C3CCCCCCC3)n2)cc1	> 256 µg/mL	
256 µg/mL (≈ 782 µM)	256 µg/mL (≈ 782 µM)	> 256 µg/mL	64 µg/mL (≈ 195 µM)	> 256 µg/mL	> 256 µg/mL	8 µg/mL (≈ 24.4 µM)	> 256 µg/mL	256 µg/mL (≈ 782 µM)	> 256 µg/mL	> 256 µg/mL	32 µg/mL (≈ 97.7 µM)	> 256 µg/mL	COc1ccc(-c2csc(N/N=C3/C=CC(C)(C)CC3)n2)cc1	> 256 µg/mL	

From ChEMBL document CHEMBL2401735, “Synthesis and cytotoxicity of novel (thiazol-2-yl)hydrazine derivatives as promising anti-Candida agents” (Eur J Med Chem, 2013)
